Compound activity: PubChem BioAssay, Johns Hopkins Ion Channel Center
The list is not random: actives were taken first. Their share in the collection is about 2.3%.
TRPC4 PAM: allosterically enhances the mouse TRPC4 cation channel; B-score at 10 µM; HEK293 TRPC4beta/mu-opioid, DAMGO EC20, Fluo-4 Ca2+ flux; active compounds read high; actives 0.42% (n = 310,000); AID 2227;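 active = B-score of calcium response area above 5 SD of library B-scores, with initial fluorescence ratio within 5 SD of library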
Target sequence (Q9QUQ5 whole entry, looked up): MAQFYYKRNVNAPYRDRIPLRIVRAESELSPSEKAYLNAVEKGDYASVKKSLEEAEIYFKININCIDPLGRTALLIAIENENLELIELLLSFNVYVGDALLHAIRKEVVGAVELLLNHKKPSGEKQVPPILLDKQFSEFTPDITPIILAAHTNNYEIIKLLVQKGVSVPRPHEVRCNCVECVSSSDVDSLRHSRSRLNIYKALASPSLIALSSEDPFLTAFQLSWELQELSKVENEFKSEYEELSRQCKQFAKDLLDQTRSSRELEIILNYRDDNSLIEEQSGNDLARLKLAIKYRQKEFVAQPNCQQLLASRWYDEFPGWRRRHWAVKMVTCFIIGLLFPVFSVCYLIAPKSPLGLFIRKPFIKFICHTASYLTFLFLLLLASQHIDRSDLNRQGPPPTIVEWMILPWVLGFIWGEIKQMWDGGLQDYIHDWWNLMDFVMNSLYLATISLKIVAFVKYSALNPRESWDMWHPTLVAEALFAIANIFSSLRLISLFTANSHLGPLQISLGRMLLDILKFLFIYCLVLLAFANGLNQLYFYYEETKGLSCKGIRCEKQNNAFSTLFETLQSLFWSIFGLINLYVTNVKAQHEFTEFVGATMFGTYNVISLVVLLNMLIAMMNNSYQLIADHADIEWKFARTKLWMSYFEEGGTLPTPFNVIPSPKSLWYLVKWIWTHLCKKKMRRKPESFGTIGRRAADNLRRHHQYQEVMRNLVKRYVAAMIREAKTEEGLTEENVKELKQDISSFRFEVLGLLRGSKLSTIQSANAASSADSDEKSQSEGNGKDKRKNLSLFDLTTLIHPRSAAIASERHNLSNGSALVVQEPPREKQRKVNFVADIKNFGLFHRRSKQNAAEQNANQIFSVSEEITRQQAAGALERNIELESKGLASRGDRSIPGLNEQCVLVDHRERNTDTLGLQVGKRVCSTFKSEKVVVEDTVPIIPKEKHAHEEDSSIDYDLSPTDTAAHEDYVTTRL
TRPC6 inh: blocks the mouse TRPC6 cation channel. Q61143. HEK293-TRPC6, membrane potential dye, ACh-evoked depolarization; active compounds read low. B-score at 10 µM. actives 1.1% (n = 310,000). AID 2553;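 active = B-score under library mean minus 3 SD, initial fluorescence not abnormally high, positive integrated signal ratio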;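 note: B-score derived from integrated fluorescence ratio over the kinetic read; more negative B-score means stronger inhibition of depolarization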
TRPC4 block: TRPC4 (mouse) channel inhibition | HEK293 TRPC4beta/mu-opioid, DAMGO-evoked Fluo4 calcium flux; active compounds read low | B-score at 10 µM | actives 0.39% (n = 300,000) | AID 2247;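 active = B-score over 3 SD under the library average, no early fluorescence shift, positive overall ratio signal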
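Material: HEK293 cells with stable TRPC4beta plus mu-opioid receptor expression / Probe or stimulus: DAMGO in two steps, submaximal then maximal / Compound: single concentration per test compound / Technique: kinetic Fluo4 fluorescence imaging of calcium influx / Read-out: per-well B score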
TRPC6 activator: mouse TRPC6 channel activation. Q61143. HEK293-TRPC6 membrane potential dye fluorescence; active compounds read high. B-score at 10 µM. actives 0.13% (n = 310,000);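 active = B-score of the integrated fluorescence ratio above library mean plus 3 SD, and starting fluorescence ratio within library mean plus 5 SD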;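 note: higher score means more depolarization so channel activation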
TRPC4 act: activators of mouse TRPC4 channel | Q9QUQ5 | HEK293 TRPC4beta/mu-opioid, Fluo4 calcium fluorescence; active compounds read high | B-score at 10 µM | actives 0.49% (n = 310,000) | AID 2237;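 active = B-score above 5 SD of library B-scores, and initial fluorescence ratio not above library mean plus 5 SD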;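 note: positive B-score marks a calcium rise read as TRPC4 activation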
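Test system: HEK293 cells stably co-expressing mouse TRPC4beta and mu-opioid receptor | Schedule: Fluo4 dye loading 45 min at room temperature, 110 s recording | Measured by: Kinetic Fluo4 calcium fluorescence, 5 s baseline at 1 Hz | Evaluation: B score of integrated ratio | Controls: Buffer (low) and maximal DAMGO (high)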
HEK293 TRPC6 ctr: checks TRPC6 modulator effects in parental HEK293 cells; shares compounds with TRPC6 inh; membrane potential dye fluorescence; membrane potential signal change, % at 10 µM; actives 51% (n = 2,400);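 active = membrane potential signal moves up or down beyond 5 SD from buffer-only wells, on both duplicate plates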
HEK293 MPD ctr 2: second check of TRPC6 modulator effects in parental HEK293 cells | shares compounds with TRPC6 inh | membrane potential dye fluorescence; after compound, maximal acetylcholine stimulation | inhibition, % at 10 µM | actives 14% (n = 2,400) | AID 488926;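 active = membrane potential signal drops by more than 5 SD from the mean control signal, in both duplicate plates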
TRPC4 ctr mod: selectivity of TRPC6 modulators against mouse TRPC4 | shares compounds with TRPC6 inh | HEK293 TRPC4/mu-opioid, membrane potential fluorescence | percent change from control (negative = decrease, positive = increase), % at 10 µM | actives 69% (n = 2,400);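 active = membrane potential signal moved up or down beyond 5 SD of buffer control wells, in both duplicate plates, actives on both sides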
TRPC4 ctr inh 2: mouse TRPC4 off-target activity of TRPC6 modulators, second screen; shares compounds with TRPC6 inh; HEK293 TRPC4/mu-opioid, membrane potential dye fluorescence; stimulated with maximal-effect DAMGO; actives 55% (n = 2,400); inhibition, % at 10 µM;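 active = drop in membrane potential signal beyond 5 SD of the control wells in both duplicate plates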;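 note: TRPC4 counter screen for TRPC6 hits run under conditions tuned for TRPC6 not TRPC4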
TRPC6 inh conf: confirmation of mouse TRPC6 inhibitors. HEK293-TRPC6, membrane potential dye, ACh-evoked depolarization. AID 488960. actives 43% (n = 3,300). shares compounds with TRPC6 inh. inhibition, % at 10 µM;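 active = fluorescence ratio falls more than 5 SD below the full-stimulation control mean, in both duplicate runs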;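 note: integrated fluorescence ratio of peak minus minimum over baseline after agonist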
TRPC6 act conf: confirmation of mouse TRPC6 activators; actives 11% (n = 2,800); HEK293-TRPC6 membrane potential dye fluorescence, FDSS; activation, % at 10 µM; AID 488961; shares compounds with TRPC6 inh;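 active = ratio signal rise beyond 5 SD above unstimulated control wells' mean, seen in both duplicate runs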
Large screens that a line does not name were inactive (follow-up assays come after a bar, where shown).

CC(C)c1cc(C(=O)N2CCCC(Nc3ccc(F)cc3)C2)nc(N)n1 (stereo not drawn)	TRPC6 inh -5.93 | HEK293 TRPC6 ctr inactive | HEK293 MPD ctr 2 inactive | TRPC4 ctr mod inactive | TRPC4 ctr inh 2 inactive | TRPC6 inh conf inactive | TRPC6 act conf inactive
Cc1oc(-c2ccc(Cl)cc2)nc1CN1CCC(C(=O)N2CCN(Cc3ccccc3)CC2)CC1	TRPC6 activator 12 | HEK293 TRPC6 ctr 226% | HEK293 MPD ctr 2 inactive | TRPC4 ctr mod 40% | TRPC4 ctr inh 2 68% | TRPC6 inh conf inactive | TRPC6 act conf 129%
CCOC(=O)CSc1nc2ccsc2c(=O)n1C1CCN(C(=O)OCC)CC1	TRPC6 inh -6.8, TRPC6 activator 15 | HEK293 TRPC6 ctr 133% | HEK293 MPD ctr 2 inactive | TRPC4 ctr mod 34% | TRPC4 ctr inh 2 inactive | TRPC6 inh conf inactive | TRPC6 act conf 60%
Cc1c(Cl)cccc1NC(=O)CSc1nc2ncc(Cl)cc2[nH]1	none
O=C(c1ccccc1Cl)N1CCN(Cc2ccc3c(c2)OCO3)CC1	TRPC6 activator 13 | HEK293 TRPC6 ctr inactive | HEK293 MPD ctr 2 inactive | TRPC4 ctr mod inactive | TRPC4 ctr inh 2 inactive | TRPC6 inh conf inactive | TRPC6 act conf 32%
CN1CCN(C(=O)C2CCN(c3ncc(C(F)(F)F)cc3Cl)CC2)CC1	TRPC6 inh -5.2 | HEK293 TRPC6 ctr inactive | HEK293 MPD ctr 2 inactive | TRPC4 ctr mod inactive | TRPC4 ctr inh 2 inactive | TRPC6 inh conf inactive | TRPC6 act conf inactive
Cc1ccc(CNC(=O)c2cnc3ccccc3n2)cc1	none
CC/C(=C\c1oc2cc3ccccc3cc2[n+]1CC)Nc1ccccc1	TRPC6 inh -5.1 | HEK293 TRPC6 ctr inactive | HEK293 MPD ctr 2 inactive | TRPC4 ctr mod inactive | TRPC4 ctr inh 2 79.5% | TRPC6 inh conf 59.0% | TRPC6 act conf inactive
O=C(c1ccncc1)N1N=C(C2CCCCC2)CC1(O)C(F)(F)F (stereo not drawn)	TRPC6 inh -5.8 | HEK293 TRPC6 ctr inactive | HEK293 MPD ctr 2 inactive | TRPC4 ctr mod inactive | TRPC4 ctr inh 2 inactive | TRPC6 inh conf inactive | TRPC6 act conf inactive
Cn1c(=O)cc(OCCCC(=O)NCCN2CCN(c3ccccc3F)CC2)c2ccccc21	none
Cc1cccc(N2CCN(C(=O)c3ccc4c(c3)c(C)c(C)n4C)CC2C)c1 (stereo not drawn)	TRPC6 inh -5.1 | HEK293 TRPC6 ctr inactive | HEK293 MPD ctr 2 inactive | TRPC4 ctr mod inactive | TRPC4 ctr inh 2 inactive | TRPC6 inh conf inactive | TRPC6 act conf inactive
CCOC(=O)C1CCCN(/C=C2\SC(=S)N(CC)C2=O)C1 (stereo not drawn)	none
CN1CCN(c2ccc(Cl)cc2NC(=O)C2COc3ccccc3O2)CC1 (stereo not drawn)	none
Cc1ccc(S(=O)(=O)N2CCN(C(=O)Cc3ccc4c(c3)OCCO4)CC2)cc1C	TRPC6 inh -6.1 | HEK293 TRPC6 ctr inactive | HEK293 MPD ctr 2 inactive | TRPC4 ctr mod inactive | TRPC4 ctr inh 2 inactive | TRPC6 inh conf inactive | TRPC6 act conf inactive
COC(=O)c1sccc1NC(=O)c1ccc(OC)cc1	none
O=C(CCC(=O)Nc1ccc(Br)cc1)N/N=C/c1ccc(O)cc1	none
CCOC(=O)c1nc2cc3n(c(C)c-2c1C)C(C)C(CC)=C3C (stereo not drawn)	TRPC6 inh -6.5 | HEK293 TRPC6 ctr 158% | HEK293 MPD ctr 2 174% | TRPC4 ctr mod 24% | TRPC4 ctr inh 2 34% | TRPC6 inh conf 52% | TRPC6 act conf inactive
O=C(NCC1CCN(c2ccc(S(=O)(=O)N3CCOCC3)cc2)CC1)c1ccc(Cl)cc1	TRPC6 inh -5.5 | HEK293 TRPC6 ctr inactive | HEK293 MPD ctr 2 inactive | TRPC4 ctr mod inactive | TRPC4 ctr inh 2 inactive | TRPC6 inh conf 52% | TRPC6 act conf inactive
CCCN(CCC)CCCNC(=S)Nc1ccc2nc(N3CCN(CC)CC3)cc(C)c2c1	none
Cc1ccc(S(=O)(=O)NCC2CCC(C(=O)NCCCOC(C)C)CC2)cc1 (stereo not drawn)	none
CCOc1cccc2sc(N(CCN(CC)CC)C(=O)c3cccc([N+](=O)[O-])c3)nc12	TRPC6 inh -5 | HEK293 TRPC6 ctr inactive | HEK293 MPD ctr 2 inactive | TRPC4 ctr mod -10% | TRPC4 ctr inh 2 62% | TRPC6 inh conf inactive
COc1ccc([N+](=O)[O-])cc1Nc1c2ccccc2nc2ccccc12	none
COc1ccc(OC)c(NC(=O)NNS(=O)(=O)c2ccc(C)cc2C)c1	none
Cc1cc(C)nc(NC2=NCC(=O)N2c2cc(Cl)cc(Cl)c2)n1	none
O=S(=O)(c1cccc2cccnc12)N1CCCCC1	none
CC(C)CNCC(=O)N1c2ccccc2Sc2ccccc21	TRPC6 inh -5.69 | HEK293 TRPC6 ctr 124.0% | HEK293 MPD ctr 2 inactive | TRPC4 ctr mod 15.5% | TRPC4 ctr inh 2 56.5% | TRPC6 inh conf inactive
COCCNC(=O)c1ccc2c(Cl)c3c(nc2c1)CCC3	none
Nc1ccc(CSc2ccc(Cl)cc2)cc1	none
COCCOC(=O)C(C#N)c1nc2ccccc2nc1N1CCN(Cc2ccccc2)CC1 (stereo not drawn)	TRPC6 inh -6.17 | HEK293 TRPC6 ctr inactive | HEK293 MPD ctr 2 inactive | TRPC4 ctr mod inactive | TRPC4 ctr inh 2 36.0% | TRPC6 inh conf inactive | TRPC6 act conf inactive
CCCN1C2CCCC1CC(NC(=O)Nc1ccc(C(C)C)cc1)C2 (stereo not drawn)	none
COc1cc(/C=C2/SC(=S)N(CC3CCCO3)C2=O)ccc1O (stereo not drawn)	TRPC6 activator 16 | HEK293 TRPC6 ctr 212% | HEK293 MPD ctr 2 inactive | TRPC4 ctr mod 89% | TRPC4 ctr inh 2 inactive | TRPC6 inh conf inactive | TRPC6 act conf 40%
COCCCNC(=O)c1cc2c(=O)n3cccc(C)c3nc2n(C(C)C)c1=N	TRPC6 inh -5 | HEK293 TRPC6 ctr inactive | HEK293 MPD ctr 2 67% | TRPC4 ctr mod inactive | TRPC4 ctr inh 2 30% | TRPC6 inh conf 45% | TRPC6 act conf inactive
Cc1ccc(S(=O)(=O)N2CCC(=O)N(CCOC(=O)Nc3cccc(Cl)c3)CC2)cc1	TRPC6 inh -10, TRPC6 activator 16 | HEK293 TRPC6 ctr inactive | HEK293 MPD ctr 2 inactive | TRPC4 ctr mod inactive | TRPC4 ctr inh 2 inactive | TRPC6 inh conf 108% | TRPC6 act conf 160%
C[n+]1cccc2ccc3c(c21)OC(N)=C(C#N)C3c1ccccc1 (stereo not drawn)	TRPC6 inh -9.2 | HEK293 TRPC6 ctr -284% | HEK293 MPD ctr 2 80% | TRPC4 ctr mod -48% | TRPC4 ctr inh 2 60% | TRPC6 inh conf 74% | TRPC6 act conf inactive
CN(C)c1ccc(-c2nc3cnccn3c2Nc2ccc3c(c2)OCCO3)cc1	TRPC6 inh -5.33 | HEK293 TRPC6 ctr inactive | HEK293 MPD ctr 2 inactive | TRPC4 ctr mod -11.0% | TRPC4 ctr inh 2 62.5% | TRPC6 inh conf inactive | TRPC6 act conf inactive
COc1cccc(C(=O)C2CCCN(Cc3cccn3-c3ccccn3)C2)c1 (stereo not drawn)	TRPC6 inh -5.9, TRPC4 block -7 | HEK293 TRPC6 ctr 146% | HEK293 MPD ctr 2 inactive | TRPC4 ctr mod 14% | TRPC4 ctr inh 2 84% | TRPC6 inh conf 60%
COc1ccc(CSC2=NCCN2)cc1Br	none
O=C(/C=C/c1ccc([N+](=O)[O-])cc1)NCCN1C(=O)S/C(=C\c2ccc(F)cc2)C1=O	none
COc1ccc(CCn2c(=N)c(C(=O)NCC3CCCO3)cc3c(=O)n4ccccc4nc32)cc1 (stereo not drawn)	TRPC6 inh -5.8 | HEK293 TRPC6 ctr -82% | HEK293 MPD ctr 2 inactive | TRPC4 ctr mod -22% | TRPC4 ctr inh 2 60% | TRPC6 inh conf 58% | TRPC6 act conf inactive
O=C(Cc1cnc2ncnn2c1)N1CCc2c([nH]c3ccccc23)C1c1ccccc1F (stereo not drawn)	none
c1ccc(C(c2ccccc2)c2noc(CN3CCN(C4CCCC4)CC3)n2)cc1	TRPC6 inh -5.2 | HEK293 TRPC6 ctr 124% | HEK293 MPD ctr 2 inactive | TRPC4 ctr mod 15% | TRPC4 ctr inh 2 inactive | TRPC6 inh conf inactive
